Data set [1] concerns Hs68. The experiment in a line: Cytotoxic activity in Hs 68 cell line by inhibition of cell proliferation. It counts as functional. Conditions: Homo sapiens.
For data set [2], the system named is Human betaherpesvirus 5. The experiment in a line: Antiviral activity determined against human cytomegalovirus (HCMV) in Hs 68 cell line by plaque reduction assay. It counts as functional, organism-based. To be noted: Human betaherpesvirus 5, Hs68. Background: In a plaque reduction assay, fewer plaques than in the control indicate reduced infectivity or spread.

For data set [3], the system named is Mus musculus. The experiment in a line: The area under concentration-time curve(AUC) was determined at 50 mg/kg of compound dose, administered perorally in mice. Further details: dose 50 mg/kg, route oral. It counts as ADME, organism-based. Conditions: in vivo, po. The method in brief:
(§1)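 Mice dosed po or iv, and plasma sampled over time. Non-compartmental analysis of mean plasma concentrations gave Cmax, AUC and t1/2. AUC taken by linear trapezoidal method from zero to last sample, extrapolated to infinity with terminal slope λz. t1/2 = 0.693/λz. Mean of triplicates (SD<8%).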

Data set [4] deals with Mus musculus. The experiment in a line: The area under concentration-time curve(AUC) was determined at 5 mg/kg of compound dose, administered intravenously in mice. It counts as ADME, organism-based. Further details: dose 5 mg/kg, route intravenous. Conditions: in vivo, iv. In short, it runs like this:
as §1

The nature of data set [5]: Pharmacokinetic studies were carried out in vivo after administration of compound at 50 mg/kg perorally in mice. Further details: dose 50 mg/kg, route oral. It counts as ADME, organism-based. Conditions: mouse, po. The method in brief:
as §1

Data set [6] can be described thus: (§2) Half life was evaluated at 50 mg/kg of compound dose, administered perorally in mice. Further details: dose 50 mg/kg, route oral. It counts as ADME, organism-based. Conditions: mouse, in vivo, po. In short, it runs like this: (§3)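 Mouse PK with plasma levels after oral dosing. Mean plasma data analysed non-compartmentally. Terminal slope (λz) obtained from the concentration-time curve, and t1/2 taken as 0.693/λz. Data are means of triplicates (SD<8%).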

The nature of data set [7]: Pharmacokinetic studies were carried out in vivo after administration of compound at 5 mg/kg intravenously in mice. It counts as ADME, organism-based. Details: dose 5 mg/kg, route intravenous. To be noted: mouse, iv. The method in brief: as §1
Data set [8] can be described thus: Pharmacokinetic studies were carried out in vivo after administration of compound at 5 mg/kg perorally in mice. Conditions: mouse, po. Further details: dose 5 mg/kg, route oral. It counts as ADME, organism-based. The method in brief:
as §1

In data set [9] the test system is Mus musculus. The experiment in a line: Half life was evaluated at 5 mg/kg of compound dose, administered intravenously in mice. Conditions: in vivo, iv.
Data set [10] has as its system Mus musculus. The experiment in a line: The area under concentration-time curve(AUC) was determined at 5 mg/kg of compound dose, administered perorally in mice. It counts as ADME, organism-based. Details: dose 5 mg/kg, route oral. Conditions: in vivo, po. In short, it runs like this:
as §1

A short description of data set [11]: Half life was evaluated at 5 mg/kg of compound dose, administered perorally in mice. It counts as ADME, organism-based. Details: dose 5 mg/kg, route oral. Conditions: mouse, in vivo, po. The method in brief: as §3
Data set [12] deals with Mus musculus. The data set is described as §2. It counts as ADME, organism-based. Further details: dose 50 mg/kg, route oral. Conditions: in vivo, po. The method in brief:
as §3

In data set [13] the test system is Mus musculus. The experiment in a line: The area under concentration-time curve(AUC) was determined at 50 mg/kg of compound dose, administered intravenously in mice. It counts as ADME, organism-based. Further details: dose 50 mg/kg, route intravenous. Conditions: in vivo, iv. The method in brief: as §1
Data set [14] is described as follows: Percent oral bioavailability was determined after administration of compound at 50 mg/kg perorally in mice. It counts as ADME, organism-based. To be noted: mouse, in vivo, read-out: BA. In short, it runs like this:
(§4)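 Mouse PK comparing oral and intravenous dosing. AUC estimated by linear trapezoid from time zero to last sample, extrapolated to infinity via terminal slope. Oral bioavailability calculated as AUCpo,0-∞/AUCiv,0-∞ at the corresponding dose. Mean of triplicate data (SD<8%).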

Data set [15] can be described thus: Percent oral bioavailability was determined after administration of compound at 5 mg/kg perorally in mice. It counts as ADME, organism-based. To be noted: mouse, in vivo, read-out: BA. The method in brief: as §4
Data set [16] is described as follows: Pharmacokinetic studies were carried out in vivo after administration of compound at 50 mg/kg intravenously in mice. It counts as ADME, organism-based. Further details: dose 50 mg/kg, route intravenous. Conditions: mouse, iv. In short, it runs like this:
as §1

SMILES strings stand for the structures. ≈ marks a conversion by molar mass, not a printed value. A value given as a limit tells only on which side of the number the result lay.

With `COc1ccccc1CNC(=O)c1ccc2c(Br)nccc2n1`, the 50% cytotoxic concentration (CC50) in [1] is around 25 µg/mL (≈ 67.2 µM). Besides, the 50% inhibitory concentration (IC50) in data set [2] is above 25 µg/mL.
In the same order, the values of `COc1ccccc1CNC(=O)c1ccc2c(C)nccc2n1` are above 25 µg/mL and above 10 µg/mL.
In the same order, the values of `COc1ccccc1CNC(=O)c1ccc2c(Cl)nccc2n1` are around 3.2 µg/mL (≈ 9.76 µM) and above 10 µg/mL.
In the same order, the values of `O=C(NCCc1cccs1)C1=Cc2ccncc2CC1` are 15 µg/mL (≈ 52.7 µM) and 0.17 µg/mL (≈ 0.598 µM).
`O=C(NCCc1ccccc1)C1=Cc2ccncc2CC1` came in with a 50% cytotoxic concentration (CC50) in data set [1] of 25 µg/mL (≈ 89.8 µM). Also, the 50% inhibitory concentration (IC50) in [2] was found to be 0.71 µg/mL (≈ 2.55 µM).
On the same counts, the results for `CC(C)Oc1ccccc1CNC(=O)C1=Cc2ccncc2CC1` are 12.5 µg/mL (≈ 38.8 µM) and 0.68 µg/mL (≈ 2.11 µM).
As to `COc1ccccc1CNC(=O)C1=Cc2ccncc2CC1`, in data set [1], the 50% cytotoxic concentration (CC50) was above 50 µg/mL. In data set [2], this compound yielded a 50% inhibitory concentration (IC50) of 0.64 µg/mL (≈ 2.17 µM). Also, the AUC in data set [3] amounted to 734 ug m-1 min-1; in [4], 57 ug m-1 min-1. For the same compound, the highest concentration (Cmax) in [5] turned out to be 12500 ng/mL; in data set [7], 6940 ng/mL. The half-life in [6] came out at 42.3 min.
The compound `O=C(NCCc1c[nH]c2ccccc12)C1=Cc2ccncc2CC1` showed a CC50 in data set [1] of 5 µg/mL (≈ 15.8 µM). Besides, the peak concentration (Cmax) in data set [8] stood at 600 ng/mL; in data set [5], 15100 ng/mL; in data set [7], 5560 ng/mL; in [16] it was 57800 ng/mL. In [2], the IC50 worked out at 0.1 µg/mL (≈ 0.315 µM). In addition, the AUC is 1762 ug m-1 min-1 in [3], 94 ug m-1 min-1 in [4], 21 ug m-1 min-1 in data set [10] and 2914 ug m-1 min-1 in [13]. Besides, the T1/2 was determined as 14.2 min in [9] and 43.9 min in data set [12]. In addition, the half-life in data set [11] was 15.2 min; in [6], 72.5 min. The bioavailability in data set [14] was determined as 60.4%; in data set [15], 22.5%.
Turning to `COc1ccc(OC)c(CCNC(=O)C2=Cc3ccncc3CC2)c1`, in data set [1], the CC50 was above 50 µg/mL. The compound further showed an IC50 in [2] of 0.23 µg/mL (≈ 0.68 µM).
On the same counts, the results for `COc1ccccc1CNC(=O)c1ccc2c(F)nccc2n1` are around 10 µg/mL (≈ 32.1 µM) and around 10 µg/mL (≈ 32.1 µM).
In the same order, the values of `COc1ccccc1CNC(=O)c1ccc2c(N)nccc2n1` are around 12.5 µg/mL (≈ 40.5 µM) and around 10 µg/mL (≈ 32.4 µM).
In the same order, the values of `COc1ccccc1CNC(=O)c1ccc2c(OC)nccc2n1` are above 50 µg/mL and above 25 µg/mL.
In turn, `COc1ccccc1CCNC(=O)C1=Cc2ccncc2CC1` registered a CC50 in [1] above 25 µg/mL. Moreover, the half-inhibitory concentration (IC50) in data set [2] was found to be 10 µg/mL (≈ 32.4 µM).
On the same counts, the results for `COc1ccccc1CNC(=O)C1CCc2cnccc2C1` (centres undefined) are 100 µg/mL (≈ 337 µM) and 25 µg/mL (≈ 84.4 µM).
`COc1ccccc1CNC(=O)c1ccc2c[n+]([O-])ccc2n1`: in [1], half-maximal cytotoxicity (CC50) was put at 100 µg/mL (≈ 323 µM). Further, the IC50 in data set [2] is above 25 µg/mL.

By CC50 is commonly meant the concentration at which the toxic effect on the cells reaches its halfway point. The low end stands for harm at low concentration, the high end for better tolerance by the cells. Broadly, the IC50 is the midpoint of a concentration-inhibition curve. Read a low IC50 as higher potency. Usually Cmax stands for the highest concentration seen after dosing. A word on the half-life: it is how long it takes for the measured level to halve. A high value points to slow decline.

Source of the values: ChEMBL document CHEMBL1133219, “Design and evaluation of dihydroisoquinolines as potent and orally bioavailable human cytomegalovirus inhibitors” (Bioorg Med Chem Lett, 2000).
